# Assay results taken from ChEMBL document CHEMBL5058577, “EUbOPEN Chemogenomics Library 2 (Multiplex)” (2022).
# Test system: Fibroblast
# Experiment: Multiplex assay against human fibroblast
# Format: toxicity, cell-based
# Method in brief: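 At seeding, live cells were stained with Hoechst33342, BioTracker Green Microtubule Cytoskeleton Dye, MitoTracker Red and Annexin V Alexa Fluor 680. After compound addition they were imaged on a CQ1 microscope at 37°C and 5% CO2, and CellPathfinder machine-learning gating sorted them into Hoechst high-intensity objects or normal cells, with normal cells further split into healthy, pyknosed or fragmented nuclei and pyknosed cells into mitotic or apoptotic. Tubulin, mitochondrial-mass and membrane-permeability phenotypes are given as per cents of cells with healthy nuclei.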
# [1] = 12 h, 1 µM, compound concentration 1 uM, replicate 1
# [2] = 12 h, 1 µM, compound concentration 1 uM, replicate 2
# [3] = 12 h, 10 µM, compound concentration 10 uM, replicate 1
# [4] = 12 h, 10 µM, compound concentration 10 uM, replicate 2
# [5] = 24 h, 1 µM, compound concentration 1 uM, replicate 1
# [6] = 24 h, 1 µM, compound concentration 1 uM, replicate 2
# [7] = 24 h, 10 µM, compound concentration 10 uM, replicate 1
# [8] = 24 h, 10 µM, compound concentration 10 uM, replicate 2
# [9] = 48 h, 1 µM, compound concentration 1 uM, replicate 1
# [10] = 48 h, 1 µM, compound concentration 1 uM, replicate 2
# [11] = 48 h, 10 µM, compound concentration 10 uM, replicate 1
# [12] = 48 h, 10 µM, compound concentration 10 uM, replicate 2
compound,measurement,setting,value
COCCn1c(C)c(C)s/c1=N\C(=O)C1C(C)(C)C1(C)C,Population Apoptotic (%),[1],43%
same,Population Fragmented Nuclei (%),[1],18%
same,Population Healthy Nuclei (%),[1],69%
same,Population Hoechst High Intensity Objects (%),[1],0%
same,Population Membrane Permeable-Phenotype (%),[1],0%
same,Population Mitochondria Different-Phenotype (%),[1],7%
same,Population Mitotic Cells (%),[1],56%
same,Population Normal (%),[1],99%
same,Population Pyknosed Nuclei (%),[1],11%
same,Population Tubulin-Different-Phenotype (%),[1],34%
same,Total Cell Count,[1],136
same,Population Apoptotic (%),[2],40%
same,Population Fragmented Nuclei (%),[2],22%
same,Population Healthy Nuclei (%),[2],57%
same,Population Hoechst High Intensity Objects (%),[2],4%
same,Population Membrane Permeable-Phenotype (%),[2],1%
same,Population Mitochondria Different-Phenotype (%),[2],5%
same,Population Mitotic Cells (%),[2],60%
same,Population Normal (%),[2],95%
same,Population Pyknosed Nuclei (%),[2],19%
same,Population Tubulin-Different-Phenotype (%),[2],32%
same,Total Cell Count,[2],133
same,Population Apoptotic (%),[3],64%
same,Population Fragmented Nuclei (%),[3],19%
same,Population Healthy Nuclei (%),[3],59%
same,Population Hoechst High Intensity Objects (%),[3],2%
same,Population Membrane Permeable-Phenotype (%),[3],1%
same,Population Mitochondria Different-Phenotype (%),[3],14%
same,Population Mitotic Cells (%),[3],35%
same,Population Normal (%),[3],97%
same,Population Pyknosed Nuclei (%),[3],20%
same,Population Tubulin-Different-Phenotype (%),[3],56%
same,Total Cell Count,[3],167
same,Population Apoptotic (%),[4],37%
same,Population Fragmented Nuclei (%),[4],38%
same,Population Healthy Nuclei (%),[4],40%
same,Population Hoechst High Intensity Objects (%),[4],6%
same,Population Membrane Permeable-Phenotype (%),[4],13%
same,Population Mitochondria Different-Phenotype (%),[4],8%
same,Population Mitotic Cells (%),[4],62%
same,Population Normal (%),[4],93%
same,Population Pyknosed Nuclei (%),[4],21%
same,Population Tubulin-Different-Phenotype (%),[4],64%
same,Total Cell Count,[4],120
same,Population Apoptotic (%),[5],64%
same,Population Fragmented Nuclei (%),[5],15%
same,Population Healthy Nuclei (%),[5],72%
same,Population Hoechst High Intensity Objects (%),[5],2%
same,Population Membrane Permeable-Phenotype (%),[5],1%
same,Population Mitochondria Different-Phenotype (%),[5],5%
same,Population Mitotic Cells (%),[5],35%
same,Population Normal (%),[5],97%
same,Population Pyknosed Nuclei (%),[5],11%
same,Population Tubulin-Different-Phenotype (%),[5],38%
same,Total Cell Count,[5],122
same,Population Apoptotic (%),[6],54%
same,Population Fragmented Nuclei (%),[6],28%
same,Population Healthy Nuclei (%),[6],54%
same,Population Hoechst High Intensity Objects (%),[6],3%
same,Population Membrane Permeable-Phenotype (%),[6],5%
same,Population Mitotic Cells (%),[6],45%
same,Population Normal (%),[6],96%
same,Population Pyknosed Nuclei (%),[6],17%
same,Population Tubulin-Different-Phenotype (%),[6],37%
same,Total Cell Count,[6],132
same,Population Apoptotic (%),[7],68%
same,Population Fragmented Nuclei (%),[7],20%
same,Population Healthy Nuclei (%),[7],59%
same,Population Hoechst High Intensity Objects (%),[7],4%
same,Population Membrane Permeable-Phenotype (%),[7],0%
same,Population Mitochondria Different-Phenotype (%),[7],15%
same,Population Mitotic Cells (%),[7],31%
same,Population Normal (%),[7],95%
same,Population Pyknosed Nuclei (%),[7],19%
same,Population Tubulin-Different-Phenotype (%),[7],61%
same,Total Cell Count,[7],154
same,Population Apoptotic (%),[8],33%
same,Population Fragmented Nuclei (%),[8],40%
same,Population Healthy Nuclei (%),[8],36%
same,Population Hoechst High Intensity Objects (%),[8],3%
same,Population Membrane Permeable-Phenotype (%),[8],11%
same,Population Mitochondria Different-Phenotype (%),[8],19%
same,Population Mitotic Cells (%),[8],66%
same,Population Normal (%),[8],96%
same,Population Pyknosed Nuclei (%),[8],23%
same,Population Tubulin-Different-Phenotype (%),[8],66%
same,Total Cell Count,[8],120
same,Population Apoptotic (%),[9],60%
same,Population Fragmented Nuclei (%),[9],23%
same,Population Healthy Nuclei (%),[9],63%
same,Population Hoechst High Intensity Objects (%),[9],4%
same,Population Membrane Permeable-Phenotype (%),[9],0%
same,Population Mitochondria Different-Phenotype (%),[9],4%
same,Population Mitotic Cells (%),[9],40%
same,Population Normal (%),[9],95%
same,Population Pyknosed Nuclei (%),[9],12%
same,Population Tubulin-Different-Phenotype (%),[9],43%
same,Total Cell Count,[9],123
same,Population Fragmented Nuclei (%),[10],31%
same,Population Healthy Nuclei (%),[10],56%
same,Population Hoechst High Intensity Objects (%),[10],7%
same,Population Membrane Permeable-Phenotype (%),[10],2%
same,Population Normal (%),[10],92%
same,Population Pyknosed Nuclei (%),[10],11%
same,Population Tubulin-Different-Phenotype (%),[10],45%
same,Total Cell Count,[10],140
same,Population Apoptotic (%),[11],75%
same,Population Fragmented Nuclei (%),[11],23%
same,Population Healthy Nuclei (%),[11],56%
same,Population Hoechst High Intensity Objects (%),[11],7%
same,Population Membrane Permeable-Phenotype (%),[11],0%
same,Population Mitochondria Different-Phenotype (%),[11],22%
same,Population Mitotic Cells (%),[11],25%
same,Population Normal (%),[11],92%
same,Population Pyknosed Nuclei (%),[11],20%
same,Population Tubulin-Different-Phenotype (%),[11],67%
same,Total Cell Count,[11],151
same,Population Apoptotic (%),[12],58%
same,Population Fragmented Nuclei (%),[12],49%
same,Population Healthy Nuclei (%),[12],34%
same,Population Hoechst High Intensity Objects (%),[12],8%
same,Population Membrane Permeable-Phenotype (%),[12],14%
same,Population Mitochondria Different-Phenotype (%),[12],11%
same,Population Mitotic Cells (%),[12],41%
same,Population Normal (%),[12],91%
same,Population Pyknosed Nuclei (%),[12],16%
same,Population Tubulin-Different-Phenotype (%),[12],65%
same,Total Cell Count,[12],111
